rRNA inh HTS = reduced GFP signal of wild-type E. coli, primary screen, bacterial rRNA inhibitor project, GFP/RFP fluorescence, OD600, single point. GFP signal change (wild-type ribosome), % (no concentration beside the values). E. coli WT GFP vs humanized-ribosome RFP mutants, 24 h; active compounds read low; DMSO median 0, no signal -100. actives 1.6% (n = 350,000). AID 720706, 2013;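 active = significant combined selectivity score with lowered wild-type GFP, culture density cut under 30%, mutant RFP and density less affected; inactive = any of these conditions unmet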
FN deposition inh = inhibitors of fibronectin matrix deposition, primary screen, AH1F cells, Alexa488-fibronectin fluorescence, plate reader; AH1F fibroblasts, overnight; inhibition, % at 12.6 µM; actives 0.086% (n = 350,000);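 active = mean inhibition across replicates of 30% or more, regardless of how many single replicates reach that level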
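Schedule: 1 h cell adhesion before compound, then overnight fibronectin incubation; test system: AH1F fibroblast monolayer depositing Alexa488-labelled fibronectin into matrix; quantity: 10000 AH1F cells per well; probe or stimulus: fluorescent fibronectin at 24 nM final; signal: fluorescence, ex 485 nm, em 525 nm; evaluation: percent inhibition as loss of matrix-bound fibronectin fluorescence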
SIRT5 inh = SIRT5 desuccinylase inhibitors, primary screen, biochemical, fluorescence imaging, single point, set 5; Purified SirT5, succinyl-peptide AMC, trypsin-coupled fluorescence; inhibition, % at 15 µM; actives 1.1% (n = 330,000); AID 652115, 2013; in the data active = inhibition above about 15%
Target sequence (Q9NXA8 whole entry, looked up): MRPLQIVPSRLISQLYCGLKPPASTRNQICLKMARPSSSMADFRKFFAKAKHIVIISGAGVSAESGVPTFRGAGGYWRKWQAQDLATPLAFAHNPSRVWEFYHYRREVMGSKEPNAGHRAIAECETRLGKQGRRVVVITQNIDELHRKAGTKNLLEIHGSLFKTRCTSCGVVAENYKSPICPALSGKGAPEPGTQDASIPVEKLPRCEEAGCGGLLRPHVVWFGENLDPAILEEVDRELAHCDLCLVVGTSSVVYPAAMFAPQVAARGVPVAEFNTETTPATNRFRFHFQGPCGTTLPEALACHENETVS
E-selectin induc = E-selectin induction in HUVECs, primary screen, imaging, HUVEC, immunofluorescence imaging, single point; P16581; normalized: neutral wells 0, TNF-alpha wells 100; activation, % at 7.58 µM; actives 0.37% (n = 260,000); AID 686992, 2013;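 active = mean E-selectin-positive cell signal at least 10% of the positive control, reached in at least 60% of replicates, without over 20% cell loss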
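Read-out basis: % PE-positive cells; Test system: HUVEC primary endothelial cells; Technique: immunofluorescence imaging; Dosing: single-point compound dose.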
FGF22 binding = binders of human FGF22 protein, primary screen, FGF22 synaptogenesis inhibitor project, biophysical, thermal shift, single point; Fibroblast growth factor 22 (Homo sapiens), Q9HCT0; recombinant FGF22 thermal shift, SYPRO orange fluorescence; percent of sucrose octasulfate shift, DMSO zero; activity (Tm shift, normalised), % at 9.99 µM; actives 1.5% (n = 340,000); AID 651658, 2012;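 active = mean Tm shift, scaled 0 neutral to 100 positive control, at about 1.3% or above, every replicate too, limit read from the data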
Target sequence (Q9HCT0 whole entry, looked up): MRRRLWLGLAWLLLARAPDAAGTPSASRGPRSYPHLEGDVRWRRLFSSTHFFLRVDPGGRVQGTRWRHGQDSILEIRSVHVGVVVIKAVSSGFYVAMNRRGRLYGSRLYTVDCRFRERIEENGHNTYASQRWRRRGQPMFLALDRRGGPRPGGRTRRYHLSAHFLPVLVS
Statin myotox sup = suppressors of statin myotoxicity in C2C12 myotubes, primary screen, cell-based, single point, plate reader; C2C12 myotubes + simvastatin, ATP luminescence, 48 h; scaled: DMSO 0, geranylgeraniol control 100; rescue of ATP level, % at 7.49 µM; actives 0.78% (n = 330,000);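 active = mean ATP rescue above about 67%, or every replicate alone reaching that limit, limit read from the data, passing the limit was not always enough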;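 also: myotubes were challenged with 10 µM simvastatin during compound exposure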
Numbers stand for hits; n = inactive; x = no result given. The list is not random: actives were taken first. Their share in the collection is about 4%.

SMILES	rRNA inh HTS	FN deposition inh	SIRT5 inh	E-selectin induc	FGF22 binding	Statin myotox sup
C[C@H](CO)N1C[C@H](C)[C@@H](CN(C)C(=O)Nc2ccccc2)OCCCC[C@H](C)Oc2ccc(NC(=O)Nc3ccc(C(F)(F)F)cc3)cc2C1=O	n	x	x	x	x	x
CO[C@H]1CN(C)C(=O)c2cc(NC(=O)NC3CCCCC3)ccc2OC[C@H](C)N(CCc2ccccc2)C[C@H]1C	n	n	n	n	n	n
O=C(c1cccc2ccccc12)N1CCN(Cc2ccccc2F)CC1	n	n	n	x	n	n
C[C@@H]1CN([C@H](C)CO)C(=O)c2cccc(NC(=O)Nc3ccccc3)c2O[C@H]1CN(C)C(=O)NC1CCCCC1	n	x	n	n	n	n
Cn1cc([N+](=O)[O-])c(C(=O)Nc2ccn(C34CC5CC(CC(C5)C3)C4)n2)n1	-26	n	n	n	n	x
CC(=O)Nc1ccc(NC(=O)c2ccc(Cl)c(S(=O)(=O)N3CCc4ccccc43)c2)cc1	n	n	n	n	n	n
Cc1ccc(S(=O)(=O)Nc2ccc(S(=O)(=O)Nc3cc(C)nc(C)n3)cc2)cc1	n	n	n	n	43.4	x
C[C@H]1CCCCO[C@H](CN(C)Cc2ccc(C(F)(F)F)cc2)[C@@H](C)CN([C@@H](C)CO)C(=O)c2cc(NS(=O)(=O)c3ccccc3)ccc2O1	n	n	20	n	x	x
COc1ccc(C(=O)O)cc1S(=O)(=O)Nc1cccc(C(F)(F)F)c1	x	x	x	x	x	n
Cc1noc(C)c1NC(=O)Nc1ccc2c(c1)C(=O)N([C@H](C)CO)C[C@H](C)[C@@H](CN(C)C(=O)CCCN(C)C)OCCCC[C@H](C)O2	n	x	n	n	n	n
CC(C)C[C@H](NC(=O)c1nc[nH]c1C(=O)NCC(=O)OCc1ccccc1)C(=O)OC(C)(C)C	n	n	20.7	x	n	n
O=C(c1ccccc1)N1CC2(C1)[C@H](c1ccccc1)[C@@H](CO)N2Cc1cccnc1	n	x	n	n	n	x
CO[C@H]1CN(C)C(=O)c2cc(NS(=O)(=O)c3cccc(F)c3)ccc2OC[C@H](C)N(Cc2cc(F)ccc2F)C[C@@H]1C	n	x	16.0	n	n	n
CC1(C(=O)OCC(=O)Nc2nc(-c3ccc(F)c(F)c3)cs2)CC1(Cl)Cl (stereo not given)	-28	n	n	n	n	x
C[C@@H]1CCCCO[C@H](CN(C)C(=O)NC2CCCCC2)[C@H](C)CN([C@H](C)CO)C(=O)c2cc(NS(=O)(=O)c3ccc(F)cc3)ccc2O1	n	n	n	x	n	x
COc1ccc(NC(=O)Nc2ccc3c(c2)C(=O)N([C@H](C)CO)C[C@H](C)[C@H](CN(C)S(=O)(=O)c2cccs2)OCCCC[C@@H](C)O3)cc1	n	x	n	n	n	x
CC(C)NC(=O)N(C)C[C@H]1OCCCC[C@@H](C)Oc2ccc(NS(=O)(=O)c3ccccc3)cc2C(=O)N([C@H](C)CO)C[C@@H]1C	n	x	n	n	n	x
O=C(N/N=C/c1ccc(O)cc1)c1cc(C23CC4CC(CC(C4)C2)C3)[nH]n1	-32.3	n	n	x	n	x
COC(=O)c1cccc(Cn2nc(C)c([N+](=O)[O-])c2C)c1	n	n	15.3	x	n	x
Cc1noc(C)c1S(=O)(=O)N(C)C[C@H]1OCCCC[C@H](C)Oc2ccc(NC(=O)CCC(F)(F)F)cc2C(=O)N([C@H](C)CO)C[C@@H]1C	n	n	x	n	n	n
Cc1ccc(CSCC(=O)N(C)CC(=O)Nc2ccccc2Cl)cc1	-21	n	n	n	n	x
N#CC1=C(N)N2C(=C(C#N)C1c1cccc(Br)c1)Nc1ccccc12 (stereo not given)	n	n	n	n	43	x
Cc1ccccc1S(=O)(=O)N1C[C@@H](O)COC[C@@H]2O[C@H](CC(=O)O)CC[C@H]21	n	n	n	n	n	n
O=C(C[C@H]1C[C@H]2c3cc(NC(=O)Nc4ccc(F)cc4)ccc3O[C@H]2[C@@H](CO)O1)NC1CCCCC1	n	n	n	n	n	n
CN(CCc1ccccn1)C(=O)CC1C(=O)NCCN1Cc1ccc(-c2ccccc2)cc1 (stereo not given)	x	n	n	n	43.8	x
SMILES	rRNA inh HTS	FN deposition inh	SIRT5 inh	E-selectin induc	FGF22 binding	Statin myotox sup
COc1ccc(Cn2nnnc2CN2CCC(O)(c3ccccc3F)CC2)cc1	n	n	x	n	n	x
Cc1noc(C)c1CSCC(=O)Nc1ccccc1N1CCCC1	n	n	16	n	n	n
CNC[C@@H]1OCCCC[C@H](C)Oc2ccc(NC(=O)Nc3ccc(C(F)(F)F)cc3)cc2C(=O)N([C@@H](C)CO)C[C@H]1C	n	x	x	n	x	n
CN1OC[C@@H]2CN(Cc3ccccc3)[C@H](c3ccc(-n4ccnc4)cc3)C[C@@H]21	-32	n	n	n	n	n
COc1ccc(CN(CC2CCC(C(=O)O)CC2)C(=S)Nc2ccc(C)c(Cl)c2)cc1 (stereo not given)	-33	n	n	x	n	n
CCNc1ccc(C(=O)OCC(=O)N(Cc2ccccc2)C(C)(C)C)cc1[N+](=O)[O-]	x	n	n	x	43.0	n
